Assay results taken from ChEMBL document CHEMBL1128681, “Studies on the monoamine oxidase (MAO)-catalyzed oxidation of phenyl-substituted 1-methyl-4-phenoxy-1,2,3,6-tetrahydropyridine derivatives: factors contributing to MAO-A and MAO-B selectivity” (J Med Chem, 1995).

Assay: Selectivity coefficient as ratio of Kcat/Km for MAO-A and Kcat/Km for MAO-B
In short: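 Selectivity coefficient: MAO-A kcat/KM divided by MAO-B kcat/KM. Each value came from spectrophotometric initial-rate kinetics at 100–2000 μM substrate in 100 mM sodium phosphate pH 7.4, with 0.16 μM MAO-A or 0.08 μM MAO-B, and double-reciprocal plot analysis.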

Structure (SMILES) | Selectivity coefficient
CN1CC=C(c2ccccc2)CC1 | 0.03
CN1CC=C(Oc2ccc(-c3ccccc3)cc2)CC1 | 4.71
CN1CC=C(Oc2cccc(Cl)c2)CC1 | 5.99
CN1CC=C(Oc2cccc([N+](=O)[O-])c2)CC1 | 1.21
CN1CC=C(Oc2ccccc2-c2ccccc2)CC1 | 4.35
Cc1ccccc1OC1=CCN(C)CC1 | 1.4
Cc1cccc(OC2=CCN(C)CC2)c1 | 1.16
CN1CC=C(Oc2ccc([N+](=O)[O-])cc2)CC1 | 2.53
COc1cccc(OC2=CCN(C)CC2)c1 | 3.88
CN1CC=C(Oc2ccccc2)CC1 | 0.57
CN1CC=C(Oc2cccc(-c3ccccc3)c2)CC1 | 8.74
CN1CC=C(Oc2ccccc2Cl)CC1 | 2.99
CN1CC=C(Oc2ccc(Cl)cc2)CC1 | 2.15
Cc1ccc(OC2=CCN(C)CC2)cc1 | 0.3
COc1ccc(OC2=CCN(C)CC2)cc1 | 2.08
CN1CC=C(Oc2ccccc2[N+](=O)[O-])CC1 | 1.7
CN1CC=C(Cc2ccccc2)CC1 | 0.08
COc1ccccc1OC1=CCN(C)CC1 | 1.01
